From ChEMBL document CHEMBL1139595, “Inhibition of IKK-2 by 2-[(aminocarbonyl)amino]-5-acetylenyl-3-thiophenecarboxamides” (Bioorg Med Chem Lett, 2005)

Assays:
[1] = biological target: T1, Inhibitor of nuclear factor kappa-B kinase subunit beta (Homo sapiens, UniProt O14920); test: Inhibitory concentration against human recombinant I-kappa-B-kinase 2 from 3 experiments
T1 sequence (O14920 whole entry): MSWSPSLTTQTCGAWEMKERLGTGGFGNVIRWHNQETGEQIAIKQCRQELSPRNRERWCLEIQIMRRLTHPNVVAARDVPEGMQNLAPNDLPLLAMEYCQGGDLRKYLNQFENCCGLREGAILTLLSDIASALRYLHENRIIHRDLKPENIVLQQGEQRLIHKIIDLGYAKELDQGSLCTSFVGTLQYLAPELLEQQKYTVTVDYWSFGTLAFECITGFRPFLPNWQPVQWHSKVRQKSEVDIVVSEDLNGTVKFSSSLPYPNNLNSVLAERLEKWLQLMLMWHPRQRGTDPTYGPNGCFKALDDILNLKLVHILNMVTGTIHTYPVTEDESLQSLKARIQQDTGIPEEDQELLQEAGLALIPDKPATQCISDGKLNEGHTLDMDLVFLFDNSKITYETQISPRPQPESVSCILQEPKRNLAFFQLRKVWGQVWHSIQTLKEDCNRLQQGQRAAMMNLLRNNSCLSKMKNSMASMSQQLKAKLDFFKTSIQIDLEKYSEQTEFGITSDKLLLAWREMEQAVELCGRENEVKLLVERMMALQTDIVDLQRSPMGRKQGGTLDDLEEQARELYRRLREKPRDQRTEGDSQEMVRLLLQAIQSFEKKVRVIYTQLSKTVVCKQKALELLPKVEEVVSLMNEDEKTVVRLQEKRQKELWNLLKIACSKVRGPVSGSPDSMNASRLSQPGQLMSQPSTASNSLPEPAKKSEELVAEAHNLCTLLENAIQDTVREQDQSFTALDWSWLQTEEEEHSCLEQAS

[2] = biological target: T2, Inhibitor of nuclear factor kappa-B kinase subunit beta (Homo sapiens) (UniProt O14920); test: Ratio of inhibitory concentration of rheumatoid arthritis-derived synovial fibroblasts to human recombinant I-kappa-B-kinase 2; format: functional
T2 sequence (whole entry): T1 sequence (O14920 whole entry)

[3] = Lethal concentration towards rheumatoid arthritis-derived synovial fibroblasts using Alamar Blue reagent; format: functional; conditions: Homo sapiens; read-out: LC50 (the source's name)
Summary of the method: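 Primary RASF from knee synovectomy tissue, cultured in DMEM high glucose with 15% bovine serum; 1.5×10^4 cells/well in 1% serum, pre-treated 1 h with seven-point inhibitor doses in 0.2% Me2SO, then stimulated overnight with 1 ng/mL IL-1β. After removing the supernatant, Alamar Blue added, 2.5 h at 37 °C, 5% CO2; fluorescence read, LC50 derived.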

[4] = Inhibitory concentration against interleukin-8 production in rheumatoid arthritis-derived synovial fibroblasts (RASFs) from 2 experiments; format: functional; conditions: Homo sapiens
Summary of the method: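 Primary RASF from knee synovectomy tissue, grown in DMEM high glucose with 15% bovine serum and gentamicin. 1.5×10^4 cells/well attached overnight, moved to DMEM with 1% serum. Pre-treated 1 h with a seven-point dose series in 0.2% Me₂SO, then stimulated overnight with 1 ng/mL IL-1β. IL-8 in supernatant measured by ELISA; IC50 from curve.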

SMILES | IC50 [1] [µM] | Ratio [2] | CC50 [3] [µM] | IC50 [4] [µM]
CC(C)C(O)c1cc(C#Cc2cc(C(N)=O)c(NC(N)=O)s2)cs1 (stereo not drawn) | 0.563 |  |  | 
Cc1ccccc1C#Cc1cc(C(N)=O)c(NC(N)=O)s1 | 0.716 |  |  | 
NC(=O)Nc1sc(C#Cc2csc(CO)c2)cc1C(N)=O | 0.195 | 5.8 | > 30 | 1.13
CCC(O)c1cc(C#Cc2cc(C(N)=O)c(NC(N)=O)s2)cs1 (stereo not drawn) | 0.465 |  |  | 
N#Cc1cc(C#Cc2cc(C(N)=O)c(NC(N)=O)s2)cs1 | 0.333 | 2.5 | > 30 | 0.832
NC(=O)Nc1sc(C#Cc2ccccc2Cl)cc1C(N)=O | 1.01 |  |  | 
NC(=O)c1sc(-c2ccsc2)cc1N | 11.2 |  |  | 
NC(=O)Nc1sc(C#Cc2ccsc2)cc1C(N)=O | 0.42 | 2.8 | > 30 | 1.18
NC(=O)Nc1sc(C#Cc2ccccc2F)cc1C(N)=O | 0.62 |  |  | 
CS(=O)(=O)Nc1cccc(C#Cc2cc(C(N)=O)c(NC(N)=O)s2)c1 | 0.454 | 28 | > 30 | 12.9
NC(=O)Nc1sc(C#Cc2cccc(O)c2)cc1C(N)=O | 0.303 | 1.9 | 2.72 | 0.576
NC(=O)Nc1sc(C#CC2CC2)cc1C(N)=O | 0.273 | 11 | > 30 | 3.06
NC(=O)Nc1sc(C#Cc2cccc(F)c2)cc1C(N)=O | 0.331 | 5 | > 30 | 1.65
COC(=O)NCCC(=O)Nc1cccc(C#Cc2cc(C(N)=O)c(NC(N)=O)s2)c1 | 4.4 |  |  | 

Continued, in another order:

IC50 [1] [µM] | SMILES | Ratio [2] | CC50 [3] [µM] | IC50 [4] [µM]
1.88 | CN(C)CC(=O)Nc1cccc(C#Cc2cc(C(N)=O)c(NC(N)=O)s2)c1 |  |  | 
0.98 | NC(=O)Nc1sc(C#Cc2cccc(NC(=O)C(F)(F)F)c2)cc1C(N)=O |  |  | 
0.709 | NC(=O)Nc1sc(C#Cc2cccc(N)c2)cc1C(N)=O |  |  | 
1.85 | NC(=O)Nc1sc(C#Cc2cccc(NC(=O)c3ccncc3)c2)cc1C(N)=O |  |  | 
0.704 | NC(=O)Nc1sc(C#Cc2cccc(NC(=O)c3ccccc3)c2)cc1C(N)=O |  |  | 
> 20 | NC(=O)Nc1sc(C#Cc2cccc(NC(=O)c3ccccn3)c2)cc1C(N)=O |  |  | 
0.964 | CC(=O)Nc1cccc(C#Cc2cc(C(N)=O)c(NC(N)=O)s2)c1 |  |  | 
0.557 | NC(=O)Nc1sc(C#Cc2cccc(NC(=O)c3cccnc3)c2)cc1C(N)=O |  |  | 
